Reference: PMC6398604 (Journal of medicinal chemistry, 2018)
One block for each molecule: values may come before it.

How the values were obtained:
[1] = cited from earlier work
[2] = Rat biomarker assay: inhibitor concentrations in plasma, brain and CSF; format: in vivo; conditions: for concentration at 4 h: male, Sprague Dawley, CSF, oral, 10 mg/kg, Free CSF, 4 hours after 10mg/kg oral dose, corrected for non-specific binding to CSF
[3] = cited from earlier work; remark: listed apart in the source
Human MB-COMT = biological target: T1, Human MB-COMT (Homo sapiens, UniProt P21964); experiment: MTase Glo Methyltransferase assay, MB-COMT; format: biochemical
T1 sequence (P21964 1-271): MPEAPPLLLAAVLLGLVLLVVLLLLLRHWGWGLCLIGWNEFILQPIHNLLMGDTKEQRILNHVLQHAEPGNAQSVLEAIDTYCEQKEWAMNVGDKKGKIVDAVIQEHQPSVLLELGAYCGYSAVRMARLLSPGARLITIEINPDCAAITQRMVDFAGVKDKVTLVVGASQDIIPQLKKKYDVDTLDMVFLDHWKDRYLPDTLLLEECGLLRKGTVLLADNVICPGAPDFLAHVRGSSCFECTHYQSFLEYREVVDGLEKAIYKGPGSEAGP

Rat pharmacokinetics = format: in vivo; conditions: for clearance: rat, plasma, iv, 1 mg/kg; for rat PK profile (in words): rat PK studies
rat hepatocytes = experiment: Hepatocyte stability; format: in vitro ADME
[4] = Mouse Blood-Brain Barrier; format: in vivo; conditions: 10 mg/kg ip, mice
In short: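 Male C57BL/6J mice (8 weeks) were habituated and handled before dosing. Test compound was suspended in 0.1% Tween80, 0.1% silicone antifoam and 1% methylcellulose in water, then given once ip at 10 mg/kg (10 mL/kg). At 5, 15 or 60 min, mice under isoflurane gave cardiac blood (Li-heparin) and were PBS-perfused. Plasma was spun 2000 rpm, 4°C, 15 min. Brain was homogenised in 4x (w/v) PBS pH 7.4 for total levels.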

[5] = Non-specific binding to CSF by equilibrium dialysis; format: in vitro ADME; conditions: pooled rat CSF, 2 μM testing concentration
P-glycoprotein = P-glycoprotein (Homo sapiens, UniProt P08183); experiment: P-gp efflux ratio in P-glycoprotein expressing MDCK cells; format: in vitro ADME
Chain of P-glycoprotein (P08183 whole entry): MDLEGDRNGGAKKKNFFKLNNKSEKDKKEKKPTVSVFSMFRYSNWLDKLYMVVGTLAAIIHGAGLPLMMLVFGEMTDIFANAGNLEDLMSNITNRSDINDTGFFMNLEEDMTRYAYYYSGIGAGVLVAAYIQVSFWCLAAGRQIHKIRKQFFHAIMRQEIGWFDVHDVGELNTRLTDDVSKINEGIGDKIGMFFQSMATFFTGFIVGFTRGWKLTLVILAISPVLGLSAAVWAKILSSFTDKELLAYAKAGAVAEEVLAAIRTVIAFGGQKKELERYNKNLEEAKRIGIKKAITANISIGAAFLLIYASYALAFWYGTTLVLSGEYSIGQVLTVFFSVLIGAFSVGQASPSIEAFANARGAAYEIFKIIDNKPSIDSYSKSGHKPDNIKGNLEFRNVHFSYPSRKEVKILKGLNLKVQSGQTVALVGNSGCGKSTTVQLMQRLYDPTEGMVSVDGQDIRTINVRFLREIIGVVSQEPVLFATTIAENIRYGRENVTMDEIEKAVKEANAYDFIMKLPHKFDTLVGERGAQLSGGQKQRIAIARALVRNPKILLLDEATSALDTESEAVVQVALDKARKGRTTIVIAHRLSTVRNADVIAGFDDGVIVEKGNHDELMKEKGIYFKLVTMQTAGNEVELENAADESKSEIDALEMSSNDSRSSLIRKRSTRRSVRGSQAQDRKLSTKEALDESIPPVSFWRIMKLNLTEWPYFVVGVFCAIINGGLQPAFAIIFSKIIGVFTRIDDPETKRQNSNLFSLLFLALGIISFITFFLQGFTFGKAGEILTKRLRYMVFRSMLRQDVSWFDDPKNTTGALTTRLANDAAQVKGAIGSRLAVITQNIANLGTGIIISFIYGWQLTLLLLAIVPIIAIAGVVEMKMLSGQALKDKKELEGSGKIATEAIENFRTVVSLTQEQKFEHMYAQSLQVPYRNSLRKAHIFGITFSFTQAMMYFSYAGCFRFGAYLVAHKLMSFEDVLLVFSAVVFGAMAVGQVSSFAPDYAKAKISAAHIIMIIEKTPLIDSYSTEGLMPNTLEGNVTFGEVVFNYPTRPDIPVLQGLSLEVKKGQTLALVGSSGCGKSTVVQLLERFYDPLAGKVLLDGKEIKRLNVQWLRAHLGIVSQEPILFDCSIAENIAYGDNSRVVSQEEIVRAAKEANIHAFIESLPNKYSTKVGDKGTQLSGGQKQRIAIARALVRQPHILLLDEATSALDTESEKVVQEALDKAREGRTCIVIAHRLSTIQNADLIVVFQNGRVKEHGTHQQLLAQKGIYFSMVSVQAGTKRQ

[6] = system: dopamine metabolites HVA and DOPAC in rat CSF (COMT); experiment: Rat biomarker assay: HVA and DOPAC in CSF; format: in vivo; conditions: 4 hours after 10 mpk oral
MRP2 = MRP2 (Homo sapiens, UniProt Q92887); experiment: Transporter susceptibility and inhibitory activity, MRP2; format: in vitro ADME; conditions: data not shown
Chain of MRP2 (Q92887 whole entry, species assumed): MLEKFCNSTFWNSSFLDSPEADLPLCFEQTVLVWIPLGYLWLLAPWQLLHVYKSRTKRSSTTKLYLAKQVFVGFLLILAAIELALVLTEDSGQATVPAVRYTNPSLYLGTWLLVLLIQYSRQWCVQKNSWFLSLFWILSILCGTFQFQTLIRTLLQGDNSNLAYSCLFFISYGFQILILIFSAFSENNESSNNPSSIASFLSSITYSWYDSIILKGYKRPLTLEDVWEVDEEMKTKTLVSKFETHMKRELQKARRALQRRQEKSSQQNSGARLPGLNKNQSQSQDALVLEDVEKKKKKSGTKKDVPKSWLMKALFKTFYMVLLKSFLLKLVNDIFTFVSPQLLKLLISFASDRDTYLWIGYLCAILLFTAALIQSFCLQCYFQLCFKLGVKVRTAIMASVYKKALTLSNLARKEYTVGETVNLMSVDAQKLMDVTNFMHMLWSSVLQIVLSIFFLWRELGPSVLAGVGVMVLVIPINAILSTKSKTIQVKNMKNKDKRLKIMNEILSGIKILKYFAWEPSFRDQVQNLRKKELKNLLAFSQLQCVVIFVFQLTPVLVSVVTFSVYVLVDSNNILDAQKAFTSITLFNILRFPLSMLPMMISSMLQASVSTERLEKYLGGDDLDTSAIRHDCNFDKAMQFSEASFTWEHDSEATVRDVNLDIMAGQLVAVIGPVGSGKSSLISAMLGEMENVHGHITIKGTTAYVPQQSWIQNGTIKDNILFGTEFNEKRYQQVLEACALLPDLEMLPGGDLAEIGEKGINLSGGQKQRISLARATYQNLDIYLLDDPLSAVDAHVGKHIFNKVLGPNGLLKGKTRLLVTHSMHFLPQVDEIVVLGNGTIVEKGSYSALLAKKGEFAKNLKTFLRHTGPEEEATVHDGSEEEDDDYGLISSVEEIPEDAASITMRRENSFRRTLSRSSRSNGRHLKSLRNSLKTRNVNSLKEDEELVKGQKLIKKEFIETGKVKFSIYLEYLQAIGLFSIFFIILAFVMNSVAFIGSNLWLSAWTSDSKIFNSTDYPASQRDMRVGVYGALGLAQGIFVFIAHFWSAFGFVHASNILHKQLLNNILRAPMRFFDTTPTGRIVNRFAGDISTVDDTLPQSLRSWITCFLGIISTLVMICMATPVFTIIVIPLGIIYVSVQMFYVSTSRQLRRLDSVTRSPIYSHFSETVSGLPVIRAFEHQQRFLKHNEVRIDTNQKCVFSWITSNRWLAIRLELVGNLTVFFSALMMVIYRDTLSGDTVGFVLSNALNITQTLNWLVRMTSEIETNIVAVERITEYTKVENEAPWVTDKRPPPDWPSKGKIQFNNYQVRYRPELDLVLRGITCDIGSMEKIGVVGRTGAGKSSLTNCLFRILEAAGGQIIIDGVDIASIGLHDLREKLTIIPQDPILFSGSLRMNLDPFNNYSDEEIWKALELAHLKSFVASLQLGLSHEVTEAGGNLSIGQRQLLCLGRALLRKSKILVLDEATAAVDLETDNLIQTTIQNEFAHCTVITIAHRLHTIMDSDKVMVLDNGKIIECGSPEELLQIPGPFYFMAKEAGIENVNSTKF

BCRP = biological target: T2, BCRP (Homo sapiens, UniProt Q9UNQ0); experiment: Transporter susceptibility and inhibitory activity, BCRP; format: in vitro ADME; conditions: data not shown
T2 sequence (Q9UNQ0 1-655): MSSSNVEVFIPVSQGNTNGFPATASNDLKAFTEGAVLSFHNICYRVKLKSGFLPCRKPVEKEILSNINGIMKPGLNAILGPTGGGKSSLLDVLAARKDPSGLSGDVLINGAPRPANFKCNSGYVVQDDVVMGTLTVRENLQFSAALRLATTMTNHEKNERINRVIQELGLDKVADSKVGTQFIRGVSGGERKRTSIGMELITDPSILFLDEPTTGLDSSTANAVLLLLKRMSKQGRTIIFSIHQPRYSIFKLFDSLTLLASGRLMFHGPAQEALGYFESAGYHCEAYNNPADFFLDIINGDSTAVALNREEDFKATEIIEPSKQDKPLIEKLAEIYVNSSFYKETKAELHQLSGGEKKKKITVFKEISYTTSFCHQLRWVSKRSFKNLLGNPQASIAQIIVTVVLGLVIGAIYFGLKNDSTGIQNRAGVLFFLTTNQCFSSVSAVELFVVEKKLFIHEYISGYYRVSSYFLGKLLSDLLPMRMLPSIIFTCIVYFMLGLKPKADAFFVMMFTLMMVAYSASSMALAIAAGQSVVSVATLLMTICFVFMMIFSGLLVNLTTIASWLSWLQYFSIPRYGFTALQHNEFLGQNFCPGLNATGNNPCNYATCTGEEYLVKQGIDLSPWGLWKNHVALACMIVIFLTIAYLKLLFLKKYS

P-gp = P-gp (Homo sapiens, UniProt P08183); experiment: Transporter susceptibility and inhibitory activity, P-gp; format: in vitro ADME; conditions: data not shown
Chain of P-gp (P08183 whole entry): as the sequence (P08183 whole entry) above

CSF ([2]; 4 hours after 15mpk ip): BLQ | Free Brain ([2]; 4 hours after 15mpk ip): BLQ
Structure (SMILES): Cc1ccc(C(=O)c2cc(O)c(O)c([N+](=O)[O-])c2)cc1 [Compound 1, tolcapone, reference compound]
hepatic toxicity (in words) [1]: associated with hepatic toxicity | brain penetration (in words) [3]: low but measurable levels in the brain

Structure (SMILES): CCN(CC)C(=O)/C(C#N)=C/c1cc(O)c(O)c([N+](=O)[O-])c1 [Compound 2, entacapone]
brain penetration (in words) [3]: negligible brain penetration

Structure (SMILES): Cc1c(Cl)c(C)[n+]([O-])c(Cl)c1-c1noc(-c2cc(O)c(O)c([N+](=O)[O-])c2)n1 [Compound 3, opicapone]
brain penetration (in words) [3]: negligible brain penetration

Structure (SMILES): Oc1cccc2cccnc12 [Compound 4, 8-hydroxyquinoline, reference compound]
MB-COMT inhibition / potency (in words) (Human MB-COMT): abolished MB-COMT inhibition

clearance (Rat pharmacokinetics): 26 mL/min/kg
Structure (SMILES): O=S(=O)(c1ccc(O)c2ncccc12)C1CCCC1 [Compound 11, 5-(Cyclopentylsulfonyl)quinoline-8-ol]

Hepatocyte Stability (Rat) (rat hepatocytes): 177 μL/min/10^6 cells | metabolic stability / clearance in rat hepatocytes (in words) (rat hepatocytes): Poor metabolic stability
Structure (SMILES): O=S(=O)(c1ccc(O)c2ncccc12)N1CCCC1 [Compound 12, 5-(Pyrrolidin-1-ylsulfonyl)quinoline-8-ol]

metabolic stability / clearance in rat hepatocytes (in words) (rat hepatocytes): Poor metabolic stability
Structure (SMILES): O=S(=O)(c1ccc(O)c2ncccc12)N1CCC(c2ccc(F)cc2)C1 (centres unmarked) [Compound 13, 5-((3-(4-Fluorophenyl)pyrrolidin-1-yl)sulfonyl)quinoline-8-ol]

MB-COMT inhibition / potency (in words) (Human MB-COMT): no appreciable inhibition of MB-COMT
Structure (SMILES): COc1ccc(S(=O)(=O)N2CCCC2)c2cccnc12 [Compound 14, 8-Methoxy-5-(pyrrolidin-1-yulsulfonyl)quinoline]

Hepatocyte Stability (Rat) (rat hepatocytes): 39 μL/min/10^6 cells | metabolic stability / clearance in rat hepatocytes (in words) (rat hepatocytes): high hepatocyte clearance | overall exposure in mouse (in words) [4]: low overall exposure
Structure (SMILES): CCS(=O)(=O)c1ccc(O)c2ncccc12 [Compound 15, 5-(Ethylsulfonyl)quinoline-8-ol]

Hepatocyte Stability (Rat) (rat hepatocytes): 228 μL/min/10^6 cells | metabolic stability / clearance in rat hepatocytes (in words) (rat hepatocytes): high hepatocyte clearance | overall exposure in mouse (in words) [4]: low overall exposure
Structure (SMILES): O=S(=O)(c1ccc(O)c2ncccc12)N1CCCC1Cc1ccccc1 (centres unmarked) [Compound 16, 5-((2-Benzylpyrrolidin-1-yl)sulfonyl)quinoline-8-ol]

Hepatocyte Stability (Rat) (rat hepatocytes): 46 μL/min/10^6 cells | metabolic stability / clearance in rat hepatocytes (in words) (rat hepatocytes): high hepatocyte clearance
Structure (SMILES): O=S(=O)(c1ccc(C(F)(F)F)cc1)c1ccc(O)c2ncccc12 [Compound 17, 5-((4-(Trifluoromethyl)phenyl)sulfonyl)quinolin-8-ol]

Hepatocyte Stability (Rat) (rat hepatocytes): 12 μL/min/10^6 cells | clearance (Rat pharmacokinetics): 13 mL/min/kg
Structure (SMILES): O=S(=O)(c1ccc(C(F)(F)F)cc1)c1cc(F)c(O)c2ncccc12 [Compound 18, 7-Fluoro-5-((4-(trifluoromethyl)phenyl)sulfonyl)quinolin-8-ol]

Hepatocyte Stability (Rat) (rat hepatocytes): 4 μL/min/10^6 cells | rat PK profile (in words) (Rat pharmacokinetics): very low clearance and long half-life | clearance (Rat pharmacokinetics): 0.31 mL/min/kg
Structure (SMILES): O=S(=O)(c1ccc(F)cc1)c1cc(Cl)c(O)c2ncccc12 [Compound 19, 7-Chloro-5-((4-fluorophenyl)sulfonyl)quinolin-8-ol]

Hepatocyte Stability (Rat) (rat hepatocytes): 15 μL/min/10^6 cells | Non-specific binding to CSF (bound) [5]: 51–57% | concentration at 4 h [2]: 59 nM | P-gp substrate (in words) (P-glycoprotein): not substrates for the transporter | clearance (Rat pharmacokinetics): 12 mL/min/kg
Structure (SMILES): O=S(=O)(c1ccc(F)cc1)c1cc(F)c(O)c2ncccc12 [Compound 20, 7-Fluoro-5-((4-fluorophenyl)sulfonyl)quinolin-8-ol]

Hepatocyte Stability (Rat) (rat hepatocytes): 36 μL/min/10^6 cells | clearance (Rat pharmacokinetics): 27 mL/min/kg
Structure (SMILES): Cc1ccc(S(=O)(=O)c2cc(F)c(O)c3ncccc23)cc1 [Compound 21, 7-Fluoro-5-tosylquinolin-8-ol]

Hepatocyte Stability (Rat) (rat hepatocytes): 78 μL/min/10^6 cells | P-gp substrate (in words) (P-glycoprotein): not substrates for the transporter | clearance (Rat pharmacokinetics): 25 mL/min/kg
Structure (SMILES): Cc1ccc(S(=O)(=O)c2cc(Cl)c(O)c3ncccc23)cc1 [Compound 22, 7-Chloro-5-tosylquinolin-8-ol]

MB-COMT inhibition / potency (in words) (Human MB-COMT): reduced MB-COMT potency
Structure (SMILES): Cc1ccc(S(=O)(=O)c2cc(Br)c(O)c3ncccc23)cc1 [Compound 23, 7-Bromo-5-tosylquinolin-8-ol]

Hepatocyte Stability (Rat) (rat hepatocytes): 19 μL/min/10^6 cells | Non-specific binding to CSF (bound) [5]: 51–57% | concentration at 4 h [2]: 139 nM | rat PK profile (in words) (Rat pharmacokinetics): good pharmacokinetics | clearance (Rat pharmacokinetics): 0.62 mL/min/kg
Structure (SMILES): O=S(=O)(c1cc(F)c(O)c2ncccc12)C1CCCC1 [Compound 25, 5-(Cyclopentylsulfonyl)-7-fluoroquinolin-8-ol]
HVA decrease, significance versus vehicle (in words) [6]: statistically significant difference

Hepatocyte Stability (Rat) (rat hepatocytes): 18 μL/min/10^6 cells | rat PK profile (in words) (Rat pharmacokinetics): very low clearance and long half-life
Structure (SMILES): O=S(=O)(c1cc(Cl)c(O)c2ncccc12)C1CCCC1 [Compound 26, 7-Chloro-5-(cyclopentylsulfonyl)quinolin-8-ol]

Hepatocyte Stability (Rat) (rat hepatocytes): 21 μL/min/10^6 cells | Non-specific binding to CSF (bound) [5]: 51–57% | concentration at 4 h [2]: 77 nM | rat PK profile (in words) (Rat pharmacokinetics): good pharmacokinetics | clearance (Rat pharmacokinetics): 11 mL/min/kg
Structure (SMILES): O=S(=O)(c1cc(F)c(O)c2ncccc12)N1CCCC1 [Compound 28, 7-Fluoro-5-(pyrrolidin-1-ylsulfonyl)quinolin-8-ol]
substrate or inhibitor of MRP2 (in words) (MRP2): not found to be a substrate or an inhibitor | substrate or inhibitor of BCRP (in words) (BCRP): not found to be a substrate or an inhibitor | HVA decrease, significance versus vehicle (in words) [6]: statistically significant difference | substrate or inhibitor of P-gp (in words) (P-gp): not found to be a substrate or an inhibitor

Hepatocyte Stability (Rat) (rat hepatocytes): 14 μL/min/10^6 cells | rat PK profile (in words) (Rat pharmacokinetics): very low clearance and long half-life | clearance (Rat pharmacokinetics): 1 mL/min/kg
Structure (SMILES): O=S(=O)(c1cc(Cl)c(O)c2ncccc12)N1CCCC1 [Compound 29, 7-Chloro-5-(pyrrolidin-1-ylsulfonyl)quinolin-8-ol]

Hepatocyte Stability (Rat) (rat hepatocytes): 103 μL/min/10^6 cells | metabolic stability / clearance in rat hepatocytes (in words) (rat hepatocytes): no impact on clearance
Structure (SMILES): Cc1cc(S(=O)(=O)N2CCCC2)c2cccnc2c1O [Compound 30, 7-Methyl-5-(pyrrolidin-1-ylsulfonyl)quinolin-8-ol]
MB-COMT inhibition / potency (in words) (Human MB-COMT): tolerated
